{"source": "ChEMBL document CHEMBL3797175", "about": "“Discovery of 6-(difluoro(6-(4-fluorophenyl)-[1,2,4]triazolo[4,3-b][1,2,4]triazin-3-yl)methyl)quinoline as a highly potent and selective c-Met inhibitor” (Eur J Med Chem, 2016)", "key": {"[1]": {"assay": "Antitumor activity against human EBC1 cells xenografted in athymic nude mouse assessed as tumor growth inhibition at 12.5 mg/kg, po bid for 21 days measured twice a week during compound dosing relative to control", "type": "functional", "settings": "EBC-1, po, 504 h, read-out: TGI", "summary_of_the_method": "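Nude mice bearing s.c. tumours. Cells were first grown s.c. to 700–800 mm³, then 1.5 mm³ fragments were transplanted s.c. into the right flank. Mice were randomised at 100–200 mm³ (n=6 treated, n=12 vehicle) and dosed orally twice daily for 21 days. Caliper measurement twice weekly; TV = length×width²/2. TGI taken on the final day versus vehicle; Student's t test.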"}, "[2]": {"molecular_target": "Tyrosine-protein kinase receptor TYRO3 (Homo sapiens) (UniProt Q06418)", "assay": "Inhibition of recombinant TYRO3 (unknown origin) using poly (Glu, Tyr) 4:1 as substrate at 1000 nM incubated for 60 mins by ELISA relative to control", "summary_of_the_method": "(§1)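 Recombinant tyrosine kinases assayed on wells precoated with poly(Glu,Tyr)4:1 (20 µg/mL). ATP 10 µmol/L in HEPES pH 7.4 buffer with MgCl2, MnCl2, Na3VO4 and DTT; compound in 1% DMSO, 1% DMSO as control. Reaction 60 min at 37 °C. Phosphotyrosine detected with PY99 and HRP anti-mouse, o-phenylenediamine, A490. Inhibition % relative to control; two experiments.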"}, "[3]": {"molecular_target": "Platelet-derived growth factor receptor beta (Homo sapiens) (UniProt P09619)", "sequence (P09619 whole entry)": "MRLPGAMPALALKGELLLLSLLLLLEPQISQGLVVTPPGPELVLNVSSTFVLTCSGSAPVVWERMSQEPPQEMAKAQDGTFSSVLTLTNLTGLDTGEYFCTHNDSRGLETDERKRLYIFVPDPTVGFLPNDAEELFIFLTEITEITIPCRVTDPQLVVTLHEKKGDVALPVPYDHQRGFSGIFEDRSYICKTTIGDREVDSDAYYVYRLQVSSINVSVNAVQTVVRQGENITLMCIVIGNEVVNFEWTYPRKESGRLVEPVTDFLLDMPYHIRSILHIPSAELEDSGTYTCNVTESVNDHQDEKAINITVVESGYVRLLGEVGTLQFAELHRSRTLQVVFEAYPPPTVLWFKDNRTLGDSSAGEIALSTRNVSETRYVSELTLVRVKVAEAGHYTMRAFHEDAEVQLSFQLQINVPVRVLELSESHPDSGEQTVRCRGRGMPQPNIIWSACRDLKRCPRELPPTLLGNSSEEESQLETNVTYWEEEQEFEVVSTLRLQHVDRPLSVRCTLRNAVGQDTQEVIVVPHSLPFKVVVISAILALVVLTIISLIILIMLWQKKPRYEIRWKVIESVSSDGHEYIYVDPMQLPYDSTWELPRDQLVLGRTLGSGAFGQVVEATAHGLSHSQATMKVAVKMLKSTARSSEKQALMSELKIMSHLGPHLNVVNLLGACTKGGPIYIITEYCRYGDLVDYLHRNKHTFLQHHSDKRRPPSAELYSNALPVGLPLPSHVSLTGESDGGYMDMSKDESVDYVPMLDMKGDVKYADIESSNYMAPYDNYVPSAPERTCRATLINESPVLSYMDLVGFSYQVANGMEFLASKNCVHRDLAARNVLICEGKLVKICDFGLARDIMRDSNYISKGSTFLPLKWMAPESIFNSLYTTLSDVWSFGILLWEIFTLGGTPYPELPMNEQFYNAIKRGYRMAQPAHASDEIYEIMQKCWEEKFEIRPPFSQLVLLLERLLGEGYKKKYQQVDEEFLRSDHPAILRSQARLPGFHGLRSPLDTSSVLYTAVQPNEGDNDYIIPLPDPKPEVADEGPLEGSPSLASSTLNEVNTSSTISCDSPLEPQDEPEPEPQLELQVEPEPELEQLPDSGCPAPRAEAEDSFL", "assay": "Inhibition of recombinant PDGFRbeta (unknown origin) using poly (Glu, Tyr) 4:1 as substrate at 1000 nM incubated for 60 mins by ELISA relative to control", "summary_of_the_method": "as §1"}, "[4]": {"molecular_target": "Receptor tyrosine-protein kinase erbB-4 (Homo sapiens) (UniProt Q15303)", "assay": "Inhibition of recombinant ERBB4 (unknown origin) using poly (Glu, Tyr) 4:1 as substrate at 1000 nM incubated for 60 mins by ELISA relative to control", "summary_of_the_method": "as §1"}, "[5]": {"molecular_target": "Vascular endothelial growth factor receptor 1 (Homo sapiens) (UniProt P17948)", "sequence (P17948 whole entry)": "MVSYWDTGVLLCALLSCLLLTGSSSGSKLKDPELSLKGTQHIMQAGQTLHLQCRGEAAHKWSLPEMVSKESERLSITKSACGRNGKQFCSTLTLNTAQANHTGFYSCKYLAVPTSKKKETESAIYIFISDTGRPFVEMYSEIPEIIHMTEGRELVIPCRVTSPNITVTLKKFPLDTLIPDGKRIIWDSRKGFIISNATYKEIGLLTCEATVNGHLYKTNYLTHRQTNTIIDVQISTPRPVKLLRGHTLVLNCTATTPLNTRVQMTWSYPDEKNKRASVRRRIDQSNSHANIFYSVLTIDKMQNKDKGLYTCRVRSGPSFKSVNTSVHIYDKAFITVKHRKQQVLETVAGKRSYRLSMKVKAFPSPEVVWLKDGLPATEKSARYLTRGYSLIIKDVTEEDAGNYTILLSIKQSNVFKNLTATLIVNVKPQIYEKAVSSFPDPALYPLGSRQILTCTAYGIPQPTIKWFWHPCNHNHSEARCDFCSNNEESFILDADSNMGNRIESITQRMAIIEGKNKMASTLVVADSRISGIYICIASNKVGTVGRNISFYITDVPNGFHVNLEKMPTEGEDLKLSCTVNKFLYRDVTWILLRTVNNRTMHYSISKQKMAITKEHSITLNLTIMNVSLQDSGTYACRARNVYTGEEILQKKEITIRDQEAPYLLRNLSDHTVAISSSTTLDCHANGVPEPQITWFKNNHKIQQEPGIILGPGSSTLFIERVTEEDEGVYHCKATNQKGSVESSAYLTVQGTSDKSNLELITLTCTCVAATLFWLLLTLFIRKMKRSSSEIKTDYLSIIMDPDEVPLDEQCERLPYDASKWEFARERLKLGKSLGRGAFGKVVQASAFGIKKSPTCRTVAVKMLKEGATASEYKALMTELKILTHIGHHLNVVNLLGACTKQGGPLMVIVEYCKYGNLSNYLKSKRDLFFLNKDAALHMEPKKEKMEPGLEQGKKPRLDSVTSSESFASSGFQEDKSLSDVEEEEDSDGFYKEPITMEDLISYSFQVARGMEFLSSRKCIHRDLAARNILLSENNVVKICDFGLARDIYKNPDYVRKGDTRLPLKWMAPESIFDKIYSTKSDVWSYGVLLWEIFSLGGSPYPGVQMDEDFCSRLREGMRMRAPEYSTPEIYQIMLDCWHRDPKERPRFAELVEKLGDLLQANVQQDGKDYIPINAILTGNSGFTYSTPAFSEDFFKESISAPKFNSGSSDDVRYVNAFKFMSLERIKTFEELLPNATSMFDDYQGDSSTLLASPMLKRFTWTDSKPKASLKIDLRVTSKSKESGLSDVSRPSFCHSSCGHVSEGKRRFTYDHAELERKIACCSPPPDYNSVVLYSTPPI", "assay": "Inhibition of recombinant FLT1 (unknown origin) using poly (Glu, Tyr) 4:1 as substrate at 1000 nM incubated for 60 mins by ELISA relative to control", "summary_of_the_method": "as §1"}, "[6]": {"molecular_target": "Proto-oncogene tyrosine-protein kinase Src (Homo sapiens) (UniProt P12931)", "sequence (P12931 2-536 limits assumed)": "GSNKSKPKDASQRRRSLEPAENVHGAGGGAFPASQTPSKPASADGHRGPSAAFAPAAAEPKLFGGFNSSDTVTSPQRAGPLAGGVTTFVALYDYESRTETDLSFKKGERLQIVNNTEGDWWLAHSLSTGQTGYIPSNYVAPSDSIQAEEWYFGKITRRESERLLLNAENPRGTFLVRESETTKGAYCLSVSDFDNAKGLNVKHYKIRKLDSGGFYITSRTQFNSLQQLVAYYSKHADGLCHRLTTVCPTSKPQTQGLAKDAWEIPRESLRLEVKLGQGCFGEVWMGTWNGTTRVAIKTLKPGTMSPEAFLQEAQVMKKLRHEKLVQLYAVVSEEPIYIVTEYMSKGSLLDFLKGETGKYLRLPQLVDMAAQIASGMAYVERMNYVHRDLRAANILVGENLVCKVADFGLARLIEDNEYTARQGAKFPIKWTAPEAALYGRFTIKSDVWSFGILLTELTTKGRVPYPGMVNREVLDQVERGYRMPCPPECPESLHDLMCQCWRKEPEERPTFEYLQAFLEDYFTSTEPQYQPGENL", "assay": "Inhibition of recombinant c-Src (unknown origin) using poly (Glu, Tyr) 4:1 as substrate at 1000 nM incubated for 60 mins by ELISA relative to control", "summary_of_the_method": "as §1"}, "[7]": {"molecular_target": "T1, Hepatocyte growth factor receptor (Homo sapiens, UniProt P08581)", "T1 sequence (P08581 whole entry)": "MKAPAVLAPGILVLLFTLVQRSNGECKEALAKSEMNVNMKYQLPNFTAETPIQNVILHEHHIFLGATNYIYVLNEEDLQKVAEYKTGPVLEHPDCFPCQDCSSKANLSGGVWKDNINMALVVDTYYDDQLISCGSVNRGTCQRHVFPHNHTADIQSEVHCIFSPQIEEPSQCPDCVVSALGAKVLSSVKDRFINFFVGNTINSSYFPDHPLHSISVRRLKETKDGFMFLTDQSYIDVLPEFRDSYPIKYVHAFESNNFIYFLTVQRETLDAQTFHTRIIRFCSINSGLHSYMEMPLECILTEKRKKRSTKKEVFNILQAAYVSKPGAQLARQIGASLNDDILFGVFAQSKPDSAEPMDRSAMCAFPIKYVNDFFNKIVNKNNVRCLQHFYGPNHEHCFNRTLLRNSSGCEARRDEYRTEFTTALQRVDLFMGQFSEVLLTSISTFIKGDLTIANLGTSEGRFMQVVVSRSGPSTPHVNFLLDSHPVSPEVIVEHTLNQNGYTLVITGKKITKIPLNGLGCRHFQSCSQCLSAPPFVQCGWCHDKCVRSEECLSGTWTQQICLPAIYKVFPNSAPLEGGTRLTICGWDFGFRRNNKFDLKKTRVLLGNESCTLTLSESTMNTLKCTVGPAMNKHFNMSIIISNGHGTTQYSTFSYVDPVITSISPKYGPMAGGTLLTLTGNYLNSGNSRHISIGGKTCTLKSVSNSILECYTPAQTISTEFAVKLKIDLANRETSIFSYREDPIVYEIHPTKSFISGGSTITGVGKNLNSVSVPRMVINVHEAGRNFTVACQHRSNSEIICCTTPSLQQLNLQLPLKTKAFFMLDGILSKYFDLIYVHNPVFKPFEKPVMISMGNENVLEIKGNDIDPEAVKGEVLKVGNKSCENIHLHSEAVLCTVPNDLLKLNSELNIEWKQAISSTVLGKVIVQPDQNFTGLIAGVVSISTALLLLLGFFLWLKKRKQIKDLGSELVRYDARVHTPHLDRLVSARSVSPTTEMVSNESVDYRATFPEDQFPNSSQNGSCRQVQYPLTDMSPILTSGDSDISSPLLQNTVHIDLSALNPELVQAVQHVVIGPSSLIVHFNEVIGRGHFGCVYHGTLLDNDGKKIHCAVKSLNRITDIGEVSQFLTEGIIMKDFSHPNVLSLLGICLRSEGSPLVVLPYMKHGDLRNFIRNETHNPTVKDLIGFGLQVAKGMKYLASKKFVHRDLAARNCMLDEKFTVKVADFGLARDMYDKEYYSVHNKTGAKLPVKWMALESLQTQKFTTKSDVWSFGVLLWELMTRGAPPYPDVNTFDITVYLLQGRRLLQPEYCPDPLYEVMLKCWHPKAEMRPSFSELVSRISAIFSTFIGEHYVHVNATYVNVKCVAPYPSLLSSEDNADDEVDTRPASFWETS", "assay": "Inhibition of c-Met in human MKN45 cells assessed as reduction in AKT phosphorylation at Serine 473 at 10 nM after 1 hr by Western blot analysis", "type": "cell-based", "settings": "MKN-45", "summary_of_the_method": "(§2)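 EBC-1 or MKN45 cells treated with compound 1 h at 37 °C without HGF, then lysed in 1× SDS sample buffer. Lysates run on 10% SDS-PAGE and transferred to nitrocellulose. Probed with antibodies to c-Met, phospho-c-Met, phospho-ERK1/2, phospho-AKT, AKT and GAPDH, then HRP secondary. ECL detection.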"}, "[8]": {"molecular_target": "T1, Hepatocyte growth factor receptor", "assay": "Inhibition of c-Met in human EBC1 cells assessed as reduction in ERK phosphorylation at Tyrosine 204 at 10 nM after 1 hr by Western blot analysis", "type": "cell-based", "summary_of_the_method": "as §2"}, "[9]": {"molecular_target": "T1, Hepatocyte growth factor receptor", "assay": "Inhibition of c-Met in HGF stimulated human U87MG cells assessed as reduction in ERK phosphorylation at Tyrosine 204 at 10 nM after 1 hr by Western blot analysis", "type": "cell-based", "settings": "U-87MG ATCC", "summary_of_the_method": "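U87MG cells serum-starved 24 h, pretreated with compound 1 h at 37 °C, then stimulated with HGF (100 ng/mL) for 15 min. Lysed in 1× SDS sample buffer, resolved by 10% SDS-PAGE and blotted to nitrocellulose. Probed for phospho-c-Met, phospho-ERK1/2, phospho-AKT and totals, with GAPDH as loading control. ECL detection.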"}, "[10]": {"system": "786-0", "assay": "Antiproliferative activity against human 786-0 cells after 72 hrs by SRB or MTT assay", "type": "functional, cell-based", "settings": "786-0, 72 h", "summary_of_the_method": "(§3)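 Cells seeded, exposed next day to a range of concentrations for 72 h. Growth read by sulforhodamine B or MTT. IC50 from four-parameter concentration-response fit. Each concentration tested at least in triplicate, with at least 2 experiments.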"}, "[11]": {"system": "NCI-H358", "assay": "Antiproliferative activity against human NCI-H358 cells after 72 hrs by SRB or MTT assay", "type": "functional, cell-based", "settings": "NCI-H358, 72 h", "summary_of_the_method": "as §3"}, "[12]": {"system": "Mus musculus", "assay": "Toxicity in athymic nude mouse xenografted with human EBC1 cells assessed as body weight loss at 6.25 to 25 mg/kg, po bid for 21 days measured twice a week during compound dosing", "type": "organism-based", "settings": "in vivo, 504 h", "summary_of_the_method": "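Nude mice carrying s.c. EBC-1 tumor fragments, randomized at 100–200 mm³ (n=6 treated, n=12 vehicle). Dosed orally twice daily for 21 days. Body weight and caliper tumor volume measured twice weekly.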"}, "[13]": {"assay": "Selectivity ratio of IC50 for human U87MG cells to IC50 for human MKN45 cells", "type": "ADME, cell-based", "settings": "u-87mg atcc"}, "[14]": {"assay": "Selectivity ratio of IC50 for human 786-0 cells to IC50 for mouse BAF3 cells expressing TPR-MET", "type": "ADME, cell-based", "summary_of_the_method": "(§4)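 Both IC50s in each ratio come from one proliferation assay. Cells were seeded and exposed the next day to a range of concentrations for 72 h, then read by SRB or MTT. IC50s were fitted by four-parameter concentration–response, with each concentration at least in triplicate and at least 2 experiments. BaF3/TPR-Met is murine pre-B BaF3 transfected with TPR-MET and puromycin-selected.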"}, "[15]": {"assay": "Selectivity ratio of IC50 for human SMMC7721 cells to IC50 for human EBC1 cells", "type": "ADME, cell-based", "settings": "smmc-7721", "summary_of_the_method": "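Each cell line was seeded in 96-well plates, then exposed the next day to a range of compound concentrations for 72 h. Growth was read by SRB or MTT assay, and IC50 was fitted by a four-parameter concentration-response curve. Each concentration was run at least in triplicate, in at least 2 experiments. BaF3/TPR-Met are murine pre-B BaF3 cells transfected with TPR-MET cDNA and selected in puromycin.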"}, "[16]": {"assay": "Selectivity ratio of IC50 for human NCI-H358 cells to IC50 for mouse BAF3 cells expressing TPR-MET", "type": "ADME, cell-based", "summary_of_the_method": "as §4"}, "[17]": {"assay": "Selectivity ratio of IC50 for human NCI-H292 cells to IC50 for mouse BAF3 cells expressing TPR-MET", "type": "ADME, cell-based", "summary_of_the_method": "as §4"}, "[18]": {"assay": "Selectivity ratio of IC50 for human NCI-H226 cells to IC50 for human EBC1 cells", "type": "ADME, cell-based", "summary_of_the_method": "as §4"}, "[19]": {"assay": "Selectivity ratio of IC50 for human Calu3 cells to IC50 for human MKN45 cells", "type": "ADME, cell-based", "settings": "mkn-45", "summary_of_the_method": "as §4"}, "[20]": {"assay": "Selectivity ratio of IC50 for human MDA-MB-231 cells to IC50 for human EBC1 cells", "type": "ADME, cell-based", "summary_of_the_method": "as §4"}, "[21]": {"assay": "Selectivity ratio of IC50 for human MGC803 cells to IC50 for human MKN45 cells", "type": "ADME, cell-based", "settings": "mgc-803", "summary_of_the_method": "as §4"}, "[22]": {"assay": "Selectivity ratio of IC50 for human SPCA4 cells to IC50 for mouse BAF3 cells expressing TPR-MET", "type": "ADME, cell-based", "settings": "SPCA4 cells versus BAF3 cells expressing TPR-MET"}, "[23]": {"assay": "Selectivity ratio of IC50 for human SPCA1 cells to IC50 for human MKN45 cells", "type": "ADME, cell-based", "settings": "SPCA1 cells versus MKN45 cells"}}, "note": "Calls of active or inactive are those of the source. The calls are words filed in the database; no cut-off is given here.", "data": [{"smiles": "Fc1ccc(-c2cnc3nnc(C(F)(F)c4ccc5ncccc5c4)n3n2)cc1", "values": [{"measurement": "inhibition in vivo at 12.5 mg/kg", "setting": "[1]", "value": 75.6, "unit": "%"}, {"measurement": "inhibition", "setting": "[2]", "value": 10.1, "unit": "%"}, {"measurement": "inhibition", "setting": "[3]", "value": 19.6, "unit": "%"}, {"measurement": "inhibition", "setting": "[4]", "value": 26.8, "unit": "%"}, {"measurement": "inhibition", "setting": "[5]", "value": 11.5, "unit": "%"}, {"measurement": "inhibition", "setting": "[6]", "value": 13.7, "unit": "%"}, {"measurement": "inhibition", "setting": "[7]", "value": "Active"}, {"measurement": "inhibition", "setting": "[8]", "value": "Active"}, {"measurement": "inhibition", "setting": "[9]", "value": "Active"}, {"measurement": "IC50", "setting": "[10]", "value": "> 10", "unit": "µM"}, {"measurement": "IC50", "setting": "[11]", "value": "> 10", "unit": "µM"}, {"measurement": "Activity", "setting": "[12]", "value": "Non-toxic"}, {"measurement": "Ratio IC50", "setting": "[13]", "value": 10000}, {"measurement": "Ratio IC50", "setting": "[14]", "value": 10000}, {"measurement": "Ratio IC50", "setting": "[15]", "value": 10000}, {"measurement": "Ratio IC50", "setting": "[16]", "value": 10000}, {"measurement": "Ratio IC50", "setting": "[17]", "value": 10000}, {"measurement": "Ratio IC50", "setting": "[18]", "value": "> 10000"}, {"measurement": "Ratio IC50", "setting": "[19]", "value": "> 10000"}, {"measurement": "Ratio IC50", "setting": "[20]", "value": "> 10000"}, {"measurement": "Ratio IC50", "setting": "[21]", "value": "> 10000"}, {"measurement": "selectivity ratio", "setting": "[22]", "value": "> 10000"}, {"measurement": "selectivity ratio", "setting": "[23]", "value": "> 10000"}]}]}
